Fold change (FC) and Activity data for one compound are collected here from ChEMBL document CHEMBL1153954, “Promiscuous aggregate-based inhibitors promote enzyme unfolding” (J Med Chem, 2009).

Test [1] deals with AmpC (Escherichia coli) (UniProt Q83TT7). Description: Aggregation based inhibition of Escherichia coli AmpC assessed as increase in deuteration of AmpC peptide fragment spanning 109-128 amino acid sequence after 1 hr by hydrogen-deuterium exchange mass spectrometry relative to control. The method in brief: (§1)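 AmpC β-lactamase diluted from a 215 μM stock (50 mM KPi, pH 7.0) into deuterated 50 mM MOPS in D2O, pH 7.0. Final enzyme was 0.16 μM with 100 μM aggregator (0.5% DMSO) or 16 μM without. Aggregate samples were centrifuged 16000g for 5 min and the pellet kept. Triton X-100 was added to release enzyme. Samples were quenched with ice-cold 0.1% TFA pH 2.5, digested on immobilized pepsin 5 min on ice, then analysed by chilled fast-gradient LC-MS. Deuterium uptake is centroid mass shift versus the undeuterated control, not corrected for back exchange. Ratio is inhibited over uninhibited, from three replicates.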

Test [2] has the same target. Description: Aggregation based inhibition of Escherichia coli AmpC assessed as solvent accessibility of AmpC peptide fragment spanning 105-128 amino acid sequence by measuring ratio of side chain surface area to random coil values per amino acid reside by hydrogen-deuterium exchange mass spectrometry relative to control. Further details: scale not given: the % may be the effect or the level left. The method in brief: (§2)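 Side-chain solvent accessibility per peptide was calculated from the structure with a 1.4 Å probe radius and default atomic radii and solvation parameters. Each value is the average over residues of the side-chain surface area relative to its random-coil value. Above 50% is exposed; below 20% is buried.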

The target is the same in test [3]. Description: Aggregation based inhibition of Escherichia coli AmpC assessed as increase in deuteration of AmpC peptide fragment spanning 271-289 amino acid sequence after 8 hrs by hydrogen-deuterium exchange mass spectrometry relative to control. The method in brief: as §1
The target is the same in test [4]. Kind of test: Aggregation based inhibition of Escherichia coli AmpC assessed as increase in deuteration of AmpC peptide fragment spanning 243-250 amino acid sequence after 8 hrs by hydrogen-deuterium exchange mass spectrometry relative to control. The method in brief:
as §1

For test [5] the target is unchanged. Kind of test: Aggregation based inhibition of Escherichia coli AmpC assessed as increase in deuteration of AmpC peptide fragment spanning 243-250 amino acid sequence after 10 mins by hydrogen-deuterium exchange mass spectrometry relative to control. In outline: as §1
For test [6] the target is unchanged. Kind of test: Aggregation based inhibition of Escherichia coli AmpC assessed as solvent accessibility of AmpC peptide fragment spanning 271-289 amino acid sequence by measuring ratio of side chain surface area to random coil values per amino acid reside by hydrogen-deuterium exchange mass spectrometry relative to control. Details: scale not given: the % may be the effect or the level left. In outline: as §2

The target is the same in test [7]. Kind of test: Aggregation based inhibition of Escherichia coli AmpC assessed as solvent accessibility of AmpC peptide fragment spanning 109-128 amino acid sequence by measuring ratio of side chain surface area to random coil values per amino acid reside by hydrogen-deuterium exchange mass spectrometry relative to control. Further details: scale not given: the % may be the effect or the level left. In outline: as §2

Test [8] shares this target. Description: Aggregation based inhibition of Escherichia coli AmpC assessed as increase in deuteration of AmpC peptide fragment spanning 105-128 amino acid sequence after 1 hr by hydrogen-deuterium exchange mass spectrometry relative to control. The method in brief:
as §1

Test [9] shares this target. Description: Aggregation based inhibition of Escherichia coli AmpC assessed as increase in deuteration of AmpC peptide fragment spanning 105-128 amino acid sequence after 8 hrs by hydrogen-deuterium exchange mass spectrometry relative to control. In outline:
as §1

Test [10] shares this target. Kind of test: Aggregation based inhibition of Escherichia coli AmpC assessed as increase in deuteration of AmpC peptide fragment spanning 336-350 amino acid sequence after 8 hrs by hydrogen-deuterium exchange mass spectrometry relative to control. In outline: as §1
Test [11] has the same target. Description: Aggregation based inhibition of Escherichia coli AmpC assessed as increase in deuteration of AmpC peptide fragment spanning 323-332 amino acid sequence after 10 mins by hydrogen-deuterium exchange mass spectrometry relative to control. The method in brief: as §1
Test [12] shares this target. Kind of test: Aggregation based inhibition of Escherichia coli AmpC assessed as increase in deuteration of AmpC peptide fragment spanning 291-322 amino acid sequence after 8 hrs by hydrogen-deuterium exchange mass spectrometry relative to control. The method in brief: as §1
The target is the same in test [13]. Description: Aggregation based inhibition of Escherichia coli AmpC assessed as increase in deuteration of AmpC peptide fragment spanning 323-332 amino acid sequence after 1 hr by hydrogen-deuterium exchange mass spectrometry relative to control. In outline: as §1
The target is the same in test [14]. Description: Aggregation based inhibition of Escherichia coli AmpC assessed as increase in deuteration of AmpC peptide fragment spanning 132-146 amino acid sequence after 1 hr by hydrogen-deuterium exchange mass spectrometry relative to control. The method in brief: as §1
The target is the same in test [15]. Description: Aggregation based inhibition of Escherichia coli AmpC assessed as increase in deuteration of AmpC peptide fragment spanning 336-350 amino acid sequence after 1 hr by hydrogen-deuterium exchange mass spectrometry relative to control. The method in brief: as §1
Test [16] shares this target. Kind of test: Aggregation based inhibition of Escherichia coli AmpC assessed as increase in deuteration of AmpC peptide fragment spanning 109-128 amino acid sequence after 10 mins by hydrogen-deuterium exchange mass spectrometry relative to control. The method in brief: as §1
Test [17] shares this target. Description: Aggregation based inhibition of Escherichia coli AmpC assessed as increase in deuteration of AmpC peptide fragment spanning 42-56 amino acid sequence after 1 hr by hydrogen-deuterium exchange mass spectrometry relative to control. The method in brief: as §1
For test [18] the target is unchanged. Kind of test: Aggregation based inhibition of Escherichia coli AmpC assessed as solvent accessibility of AmpC peptide fragment spanning 132-146 amino acid sequence by measuring ratio of side chain surface area to random coil values per amino acid reside by hydrogen-deuterium exchange mass spectrometry relative to control. Further details: scale not given: the % may be the effect or the level left. In outline: as §2

Test [19] has the same target. Kind of test: Aggregation based inhibition of Escherichia coli AmpC assessed as increase in deuteration of AmpC peptide fragment spanning 42-56 amino acid sequence after 10 mins by hydrogen-deuterium exchange mass spectrometry relative to control. The method in brief:
as §1

For test [20] the target is unchanged. Kind of test: Aggregation based inhibition of Escherichia coli AmpC assessed as increase in deuteration of AmpC peptide fragment spanning 336-350 amino acid sequence after 10 mins by hydrogen-deuterium exchange mass spectrometry relative to control. The method in brief:
as §1

Sequence of AmpC (Escherichia coli) (Q83TT7 as listed by the source): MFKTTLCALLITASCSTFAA

On to `CC(=O)c1c(O)c(C)c(O)c(Cc2c(O)c3c(c(C(=O)/C=C/c4ccccc4)c2O)OC(C)(C)C=C3)c1O`, for which the fold change (FC) on AmpC (Escherichia coli) [1] stood at 2.5; on AmpC (Escherichia coli) [3], 1.4; at AmpC (Escherichia coli) [4], 1.7; on AmpC (Escherichia coli) [5], 1.2; on AmpC (Escherichia coli) [8], 2.6; on AmpC (Escherichia coli) [9] it was 1.8. For the same compound, the fold change (FC) on AmpC (Escherichia coli) [10] was found to be 2; at AmpC (Escherichia coli) [11], 1.3; on AmpC (Escherichia coli) [12] it was 1.8; at AmpC (Escherichia coli) [13], 3; on AmpC (Escherichia coli) [14], 4.2; at AmpC (Escherichia coli) [15], 3.7. Also, the fold change (FC) at AmpC (Escherichia coli) [16] stood at 1.5; on AmpC (Escherichia coli) [17], 2.7; on AmpC (Escherichia coli) [19], 1.9; on AmpC (Escherichia coli) [20] it was 1.7. The Activity at AmpC (Escherichia coli) [2] amounted to 31.3%; at AmpC (Escherichia coli) [6] it was 40.7%; on AmpC (Escherichia coli) [7], 36.9%; on AmpC (Escherichia coli) [18], 34.8%.
